Test results reported in ChEMBL document CHEMBL2321757, “Anti-leukemic activity of ubiquinone-based compounds targeting trans-plasma membrane electron transport” (J Med Chem, 2013).
Active and inactive are the calls of the source. No cut-off for these calls is given here.

Key:
[1] = Inhibition of tPMET complex in human mitochondrial gene-knockout HL60 cells after 30 mins by WST-1/mPMS reduction assay; format: cell-based; conditions: HL-60, 0.5 h
Summary of the method: (§1)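 Exponential-phase cells were resuspended in HBSS at 1.0 × 10⁶ cells/mL final. Compound in DMSO was serially diluted 10-fold in HBSS from 200 μM, in triplicate, and preincubated 30 min at 37 °C, 5% CO₂. WST-1 (500 μM final) with mPMS (20 μM final) was then added. Reduction was read in real time at 450 nm over 40 min. IC50 is a dose-response mean ± SEM (n = 2/3).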

[2] = Inhibition of tPMET complex in human HL60 cells after 30 mins by WST-1/mPMS reduction assay; format: cell-based; conditions: HL-60, 0.5 h; summary of the method: as §1
HL-60 [3] = assay: Antiproliferative activity against human HL60 cells after 48 hrs by MTT assay; format: functional, cell-based; conditions: HL-60, 48 h
Summary of the method: (§2)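 HL60 cells were grown in RPMI-1640 with 5% FBS. The mtDNA-knockout line was derived by 6−8 weeks in ethidium bromide (50 ng/mL) and kept with 50 μg/mL uridine and 1 mM pyruvate. Compound in DMSO was serially diluted 3-fold in RPMI […], in triplicate. Cells at 0.2 × 10⁶/mL final ran 48 h at 37 °C, 5% CO₂. MTT was added for 2 h, then overnight lysis, read at A570. IC50 is a dose-response mean ± SEM (n = 2/3).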

HL-60 [4] = assay: Antiproliferative activity against human mitochondrial gene-knockout HL60 cells after 48 hrs by MTT assay; format: functional, cell-based; conditions: HL-60, 48 h; summary of the method: as §2
HL-60 [5] = assay: Induction of apoptosis in human HL60 cells at 30 uM after 24 hrs by propidium iodide staining-based flow cytometric analysis; format: functional, cell-based
HL-60 [6] = assay: Cell cycle arrest in human mitochondrial gene-knockout HL60 cells assessed as accumulation at G2 phase at 30 uM after 24 hrs by propidium iodide staining-based flow cytometric analysis (reference value: 18 %); format: functional
HL-60 [7] = assay: Cell cycle arrest in human mitochondrial gene-knockout HL60 cells assessed as accumulation at S phase at 30 uM after 24 hrs by propidium iodide staining-based flow cytometric analysis (reference value: 24 %); format: functional
HL-60 [8] = assay: Cell cycle arrest in human HL60 cells assessed as accumulation at sub G1 phase at 30 uM after 24 hrs by propidium iodide staining-based flow cytometric analysis (reference value: 11 %); format: functional
HL-60 [9] = assay: Cell cycle arrest in human mitochondrial gene-knockout HL60 cells assessed as accumulation at G1 phase at 30 uM after 24 hrs by propidium iodide staining-based flow cytometric analysis (reference value: 55 %); format: functional
HL-60 [10] = assay: Cell cycle arrest in human HL60 cells assessed as accumulation at S phase at 30 uM after 24 hrs by propidium iodide staining-based flow cytometric analysis (reference value: 28 %); format: functional
HL-60 [11] = assay: Cell cycle arrest in human HL60 cells assessed as accumulation at G1 phase at 30 uM after 24 hrs by propidium iodide staining-based flow cytometric analysis (reference value: 38 %); format: functional
HL-60 [12] = assay: Cell cycle arrest in human HL60 cells assessed as accumulation at G2 phase at 30 uM after 24 hrs by propidium iodide staining-based flow cytometric analysis (reference value: 22 %); format: functional
HL-60 [13] = assay: Cell cycle arrest in human mitochondrial gene-knockout HL60 cells assessed as accumulation at sub G1 phase at 30 uM after 24 hrs by propidium iodide staining-based flow cytometric analysis (reference value: 3 %); format: functional
HL-60 [14] = assay: Induction of apoptosis in human mitochondrial gene-knockout HL60 cells at 30 uM after 72 hrs by propidium iodide staining-based flow cytometric analysis; format: functional, cell-based

Row | Structure (SMILES) | IC50 [1] | IC50 [2] | IC50 (HL-60 [3]) | IC50 (HL-60 [4]) | Activity (HL-60 [5]) | Activity (HL-60 [6]) | Activity (HL-60 [7]) | Activity (HL-60 [8]) | Activity (HL-60 [9]) | Activity (HL-60 [10]) | Activity (HL-60 [11]) | Activity (HL-60 [12]) | Activity (HL-60 [13]) | Activity (HL-60 [14])
1 | COC1=C(OC)C(=O)C(CCCCCCCCCCOCc2cccc(S(=O)(=O)O)c2)=C(C)C1=O | 70 µM | 81 µM | 143 µM | 120 µM | – | – | – | – | – | – | – | – | – | –
2 | COC1=C(OC)C(=O)C(CCCCCCCCCC[N+](C)(Cc2ccccc2)Cc2ccccc2)=C(C)C1=O.[I-] | 47 µM | 10 µM | 3 µM | 3 µM | Active | 0% | 0% | 57% | 35% | 8% | 24% | 10% | 0% | –
3 | COC1=C(OC)C(=O)C(CCCCCCCCCCn2cc[n+](Cc3ccccc3)c2)=C(C)C1=O | 68 µM | 9 µM | 2 µM | 5 µM | – | – | – | – | – | – | – | – | – | –
4 | COC1=C(OC)C(=O)C(CCCCCCCCCCc2c(O)cc(O)cc2O)=C(C)C1=O | 9 µM | 21 µM | > 200 µM | > 200 µM | – | – | – | – | – | – | – | – | – | –
5 | COC1=C(OC)C(=O)C(CCCCCCCCCCN2CCOCC2)=C(C)C1=O | 46 µM | 33 µM | 3 µM | 15 µM | – | – | – | – | – | – | – | – | – | –
6 | COC1=C(OC)C(=O)C(CCCCCCCCCC[N+](Cc2ccccc2)(Cc2ccccc2)Cc2ccccc2)=C(C)C1=O | 54 µM | 14 µM | 2 µM | 3 µM | Active | – | – | – | – | – | – | – | – | –
7 | COC1=C(OC)C(=O)C(CCCCCCCCCCN(Cc2ccccc2)Cc2ccccc2)=C(C)C1=O | > 200 µM | > 200 µM | 33 µM | > 200 µM | – | – | – | – | – | – | – | – | – | –
8 | COC1=C(OC)C(=O)C(CCCCCO)=C(C)C1=O | 123 µM | > 200 µM | 13 µM | 8 µM | – | – | – | – | – | – | – | – | – | –
9 | COC1=C(OC)C(=O)C(CCCCCCCCCC[N+]2(C)CCOCC2)=C(C)C1=O | > 200 µM | 122 µM | 1 µM | > 200 µM | – | – | – | – | – | – | – | – | – | –
10 | COC1=C(OC)C(=O)C(CCCCCCCCCCn2ccnc2)=C(C)C1=O | 33 µM | 14 µM | 3 µM | 15 µM | – | – | – | – | – | – | – | – | – | –
11 | COC1=C(OC)C(=O)C(CCCCCCCCCCOc2cc(O)cc(O)c2)=C(C)C1=O | 13 µM | 6 µM | 16 µM | 63 µM | Active | – | – | – | – | – | – | – | – | Active
12 | COC1=C(OC)C(=O)C(CCCOCc2cccc(S(=O)(=O)O)c2)=C(C)C1=O | > 200 µM | > 200 µM | > 200 µM | > 200 µM | – | – | – | – | – | – | – | – | – | –
13 | COC1=C(OC)C(=O)C(CCCO)=C(C)C1=O | 92 µM | > 200 µM | 13 µM | 15 µM | – | – | – | – | – | – | – | – | – | –
14 | COC1=C(OC)C(=O)C(CCCCCCCCCCn2cc[n+](C)c2)=C(C)C1=O | 78 µM | 23 µM | 35 µM | 44 µM | – | – | – | – | – | – | – | – | – | –
15 | COC1=C(OC)C(=O)C(CCCCCCCCCCO)=C(C)C1=O [IDEBENONE] | 70 µM | 77 µM | 36 µM | > 200 µM | – | 15% | 36% | 12% | 36% | 2% | 51% | 35% | 99% | –
